The values that follow come from ChEMBL document CHEMBL3526048, “In vitro metabolism of rivoglitazone, a novel peroxisome proliferator-activated receptor γ agonist, in rat, monkey, and human liver microsomes and freshly isolated hepatocytes” (Drug Metab Dispos, 2011).

The subject of data set [1] is Liver microsome. The data set is described as follows: Drug level in Sprague-Dawley rat liver microsomes treated with [14C]-rivoglitazone at 20 uM after 2 hrs by radio-HPLC/LC-MS/MS analysis in presence of NADPH-generating system and NADPH-generating system/SAM. It counts as ADME. In a few lines:
(§1)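 Pooled male liver microsomes (1 mg/ml protein; rat from 94 Sprague-Dawley, monkey from 8 cynomolgus, human from 23 donors) were incubated with [¹⁴C]rivoglitazone (20 μM). Buffer: 10 mM potassium phosphate (pH 7.4). Cofactors: NADPH-generating system (2 mM NADP⁺, 20 mM G6P, 2 U/ml G6PDH, 10 mM MgCl₂), with or without 2 mM SAM. Incubation 2 h at 37°C with shaking; controls lacked NADPH system and SAM alone. Acetonitrile stop, radio-HPLC plus LC-MS.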

The target of a further data set is Cytochrome P450 3A4 (Homo sapiens, UniProt P08684). As to the kind of experiment: Activity of human CYP3A4 expressed in microsomes isolated from baculovirus infected insect cell assessed as enzyme-mediated compound formation treated with [14C]-rivoglitazone at 20 uM after 2 hrs by radio-HPLC/LC-MS/MS analysis in presence of NADPH-generating system and NADPH-generating system/SAM. The data set is classed as ADME.
Sequence of Cytochrome P450 3A4 (P08684 whole entry): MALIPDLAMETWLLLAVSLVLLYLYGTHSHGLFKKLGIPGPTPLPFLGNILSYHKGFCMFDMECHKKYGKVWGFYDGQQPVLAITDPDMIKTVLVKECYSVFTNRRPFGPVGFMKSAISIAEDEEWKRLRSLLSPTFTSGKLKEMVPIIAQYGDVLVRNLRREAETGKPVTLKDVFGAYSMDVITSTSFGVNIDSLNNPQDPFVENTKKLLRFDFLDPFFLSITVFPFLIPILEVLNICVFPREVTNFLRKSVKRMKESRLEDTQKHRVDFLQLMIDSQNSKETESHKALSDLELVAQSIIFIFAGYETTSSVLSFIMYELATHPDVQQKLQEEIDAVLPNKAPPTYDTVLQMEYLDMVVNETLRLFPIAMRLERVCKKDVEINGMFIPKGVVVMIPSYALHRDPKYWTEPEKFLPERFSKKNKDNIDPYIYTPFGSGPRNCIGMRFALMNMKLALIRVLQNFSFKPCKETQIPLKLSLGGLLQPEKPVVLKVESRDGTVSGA

For the next data set, the target named is T1, Cytochrome P450 2C8 (Homo sapiens, UniProt P10632).
T1 sequence (P10632 whole entry): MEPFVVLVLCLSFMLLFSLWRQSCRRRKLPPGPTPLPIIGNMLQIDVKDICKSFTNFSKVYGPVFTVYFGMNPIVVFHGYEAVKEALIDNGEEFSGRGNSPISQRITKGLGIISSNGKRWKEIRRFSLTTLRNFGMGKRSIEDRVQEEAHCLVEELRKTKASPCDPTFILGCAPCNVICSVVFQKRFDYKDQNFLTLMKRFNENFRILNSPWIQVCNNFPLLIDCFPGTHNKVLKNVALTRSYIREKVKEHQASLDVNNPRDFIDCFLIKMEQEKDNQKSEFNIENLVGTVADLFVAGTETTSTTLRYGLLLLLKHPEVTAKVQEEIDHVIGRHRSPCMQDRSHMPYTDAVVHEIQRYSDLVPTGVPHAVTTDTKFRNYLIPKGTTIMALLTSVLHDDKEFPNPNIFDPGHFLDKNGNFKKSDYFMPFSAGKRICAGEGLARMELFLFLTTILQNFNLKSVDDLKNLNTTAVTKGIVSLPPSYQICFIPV
As to the kind of experiment: Activity of human CYP2C8 expressed in microsomes isolated from baculovirus infected insect cell assessed as enzyme-mediated compound formation treated with [14C]-rivoglitazone at 20 uM after 2 hrs by radio-HPLC/LC-MS/MS analysis in presence of NADPH-generating system and NADPH-generating system/SAM. The data set is classed as ADME. In a few lines: (§2)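 Baculovirus/insect-cell microsomes expressing single human CYPs, 1 mg/ml protein, with 50 mM potassium phosphate (pH 7.4) or 100 mM Tris-HCl (pH 7.5). NADPH-generating system: 2 mM NADP⁺, 20 mM glucose 6-phosphate, 2 units/ml G6PDH, 10 mM MgCl₂. [¹⁴C]rivoglitazone at 20 μM, 2 h at 37°C with shaking. Control used insect-cell control supersomes. Stopped with acetonitrile; supernatant concentrated under nitrogen; metabolites analysed by radio-HPLC, LC-MS and LC-MS/MS.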

The nature of data set [2]: Drug level in po dosed monkey liver microsomes treated with [14C]-rivoglitazone. The data set is classed as ADME, organism-based, Macaca mulatta. Particulars: rhesus monkey, in vivo. (Liver microsomes are a subcellular fraction often used to study metabolism.)
The nature of data set [3]: Drug level in po dosed monkey bile treated with [14C]-rivoglitazone. The data set is classed as ADME, organism-based, Macaca mulatta. Particulars: rhesus monkey, in vivo.
The next data set addresses T2, Cytochrome P450 1A2 (Homo sapiens, UniProt P05177).
T2 sequence (P05177 whole entry): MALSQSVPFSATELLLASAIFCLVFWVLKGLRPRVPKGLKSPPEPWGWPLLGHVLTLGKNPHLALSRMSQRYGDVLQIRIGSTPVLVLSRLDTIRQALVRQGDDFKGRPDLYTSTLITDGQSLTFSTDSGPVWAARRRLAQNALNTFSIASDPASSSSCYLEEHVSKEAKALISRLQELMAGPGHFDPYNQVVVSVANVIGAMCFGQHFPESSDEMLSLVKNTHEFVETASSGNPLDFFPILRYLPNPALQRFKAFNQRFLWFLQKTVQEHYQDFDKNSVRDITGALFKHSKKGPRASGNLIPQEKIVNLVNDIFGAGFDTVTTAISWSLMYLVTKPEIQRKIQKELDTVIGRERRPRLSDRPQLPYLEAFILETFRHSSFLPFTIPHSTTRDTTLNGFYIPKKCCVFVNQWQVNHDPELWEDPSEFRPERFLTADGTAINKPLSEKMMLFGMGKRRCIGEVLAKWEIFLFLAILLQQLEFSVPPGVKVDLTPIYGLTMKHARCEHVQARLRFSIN
As to the kind of experiment: Activity of human CYP1A2 expressed in microsomes isolated from baculovirus infected insect cell assessed as enzyme-mediated compound formation treated with [14C]-rivoglitazone at 20 uM after 2 hrs by radio-HPLC/LC-MS/MS analysis in presence of NADPH-generating system and NADPH-generating system/SAM. It counts as ADME. In a few lines:
as §2

In another data set the target is Cytochrome P450 2D6 (Homo sapiens, UniProt P10635). As to the kind of experiment: Activity of human CYP2D6 expressed in microsomes isolated from baculovirus infected insect cell assessed as enzyme-mediated compound formation treated with [14C]-rivoglitazone at 20 uM after 2 hrs by radio-HPLC/LC-MS/MS analysis in presence of NADPH-generating system and NADPH-generating system/SAM. It counts as ADME.
Sequence of Cytochrome P450 2D6 (P10635 whole entry): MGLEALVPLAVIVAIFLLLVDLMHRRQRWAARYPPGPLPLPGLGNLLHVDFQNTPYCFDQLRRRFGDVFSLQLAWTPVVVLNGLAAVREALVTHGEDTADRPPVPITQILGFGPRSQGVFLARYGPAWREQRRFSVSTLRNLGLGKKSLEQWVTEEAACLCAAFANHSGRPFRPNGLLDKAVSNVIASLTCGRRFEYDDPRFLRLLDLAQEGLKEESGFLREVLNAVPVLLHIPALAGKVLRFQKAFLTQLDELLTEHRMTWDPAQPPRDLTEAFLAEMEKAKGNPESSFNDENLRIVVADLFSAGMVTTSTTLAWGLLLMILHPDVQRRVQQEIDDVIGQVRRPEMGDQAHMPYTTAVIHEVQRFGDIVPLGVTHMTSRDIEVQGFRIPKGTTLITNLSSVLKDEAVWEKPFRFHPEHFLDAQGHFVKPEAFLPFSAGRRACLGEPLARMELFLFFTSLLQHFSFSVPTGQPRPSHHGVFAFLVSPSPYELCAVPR

The subject of the next data set is Plasma. As to the kind of experiment: Drug level in po dosed monkey plasma treated with [14C]-rivoglitazone. The data set is classed as ADME, organism-based, Macaca mulatta. Particulars: rhesus monkey, in vivo.
A short description of data set [4]: Retention time of the compound by LC-MS/MS analysis. It counts as physicochemical. In a few lines: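 LC-MS/MS used a YMC-Pack ODS-A column (1.5 × 150 mm, 5 μm) at 30°C, 0.1 ml/min. Mobile phase was water and acetonitrile, each with 0.01% TFA. Gradient: 12→60% B over 30 min, →90% B over 5 min, hold 5 min. Detection was UV 220 nm with positive ESI Q-TOF (capillary 3300 V, cone 45 V), collision energy 20 eV and xenon as collision gas.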

The target in another data set is Cytochrome P450 2C9 (Homo sapiens, UniProt P11712). As to the kind of experiment: Activity of human CYP2C9 expressed in microsomes isolated from baculovirus infected insect cell assessed as enzyme-mediated compound formation treated with [14C]-rivoglitazone at 20 uM after 2 hrs by radio-HPLC/LC-MS/MS analysis in presence of NADPH-generating system and NADPH-generating system/SAM. The data set is classed as ADME.
Sequence of Cytochrome P450 2C9 (P11712 whole entry): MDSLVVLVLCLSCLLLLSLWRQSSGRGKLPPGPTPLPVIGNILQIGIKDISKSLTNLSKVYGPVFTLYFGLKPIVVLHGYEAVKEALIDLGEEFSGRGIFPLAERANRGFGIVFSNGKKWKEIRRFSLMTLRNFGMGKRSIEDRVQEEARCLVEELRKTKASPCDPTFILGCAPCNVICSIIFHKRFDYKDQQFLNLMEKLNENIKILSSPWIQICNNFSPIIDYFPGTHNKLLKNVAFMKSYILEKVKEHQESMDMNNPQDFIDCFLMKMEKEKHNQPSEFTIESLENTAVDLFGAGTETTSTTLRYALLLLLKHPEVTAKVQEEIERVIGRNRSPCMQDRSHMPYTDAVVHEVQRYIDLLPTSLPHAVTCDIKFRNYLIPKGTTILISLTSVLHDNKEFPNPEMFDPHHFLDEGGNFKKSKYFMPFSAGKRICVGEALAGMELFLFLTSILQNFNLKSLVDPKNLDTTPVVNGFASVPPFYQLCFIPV

In another data set the target is Cytochrome P450 2C19 (Homo sapiens, UniProt P33261). The data set is described as follows: Activity of human CYP2C19 expressed in microsomes isolated from baculovirus infected insect cell assessed as enzyme-mediated compound formation treated with [14C]-rivoglitazone at 20 uM after 2 hrs by radio-HPLC/LC-MS/MS analysis in presence of NADPH-generating system and NADPH-generating system/SAM. The data set is classed as ADME. In a few lines: as §2
Sequence of Cytochrome P450 2C19 (P33261 whole entry): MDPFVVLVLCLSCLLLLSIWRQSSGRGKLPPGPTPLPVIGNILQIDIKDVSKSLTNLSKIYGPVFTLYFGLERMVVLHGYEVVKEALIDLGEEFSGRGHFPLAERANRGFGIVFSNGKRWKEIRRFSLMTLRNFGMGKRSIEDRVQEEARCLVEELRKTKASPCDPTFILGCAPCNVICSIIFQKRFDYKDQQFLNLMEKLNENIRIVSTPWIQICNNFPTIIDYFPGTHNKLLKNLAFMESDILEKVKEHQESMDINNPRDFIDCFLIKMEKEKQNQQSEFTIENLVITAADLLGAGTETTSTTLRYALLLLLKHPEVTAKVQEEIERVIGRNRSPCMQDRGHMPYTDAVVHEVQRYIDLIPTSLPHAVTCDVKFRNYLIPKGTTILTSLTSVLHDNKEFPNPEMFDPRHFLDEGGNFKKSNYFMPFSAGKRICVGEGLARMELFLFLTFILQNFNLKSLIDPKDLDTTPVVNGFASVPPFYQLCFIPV

The subject of data set [5] is Hepatocyte. The data set is described as follows: Drug level in rat hepatocytes treated with [14C]-rivoglitazone at 30 uM after 3 hrs by radio-HPLC/LC-MS/MS analysis in presence of NADPH-generating system and NADPH-generating system/SAM. It counts as ADME, cell-based.
The subject of data set [6] is Liver microsome. The data set is described as follows: Drug level in human liver microsomes treated with [14C]-rivoglitazone at 20 uM after 2 hrs by radio-HPLC/LC-MS/MS analysis in presence of NADPH-generating system and NADPH-generating system/SAM. It counts as ADME. In a few lines: as §1
The next data set has as its target Cytochrome P450 3A5 (Homo sapiens, UniProt P20815). As to the kind of experiment: Activity of human CYP3A5 expressed in microsomes isolated from baculovirus infected insect cell assessed as enzyme-mediated compound formation treated with [14C]-rivoglitazone at 20 uM after 2 hrs by radio-HPLC/LC-MS/MS analysis in presence of NADPH-generating system and NADPH-generating system/SAM. It counts as ADME. In a few lines: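 cDNA-expressed human CYP3A5 in baculovirus-insect-cell microsomes (1 mg/ml protein) was incubated with [¹⁴C]rivoglitazone (20 μM) in 50 mM potassium phosphate (pH 7.4) or 100 mM Tris-HCl (pH 7.5). NADPH-generating system: 2 mM NADP⁺, 20 mM glucose 6-phosphate, 2 units/ml G6PDH, 10 mM MgCl₂. Incubation ran 2 h at 37°C with shaking; insect-cell control supersomes served as control. Acetonitrile stop, supernatant concentrated, then radio-HPLC, LC-MS and LC-MS/MS.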

Data set [7] in a line: Drug level in cynomolgus monkey liver microsomes treated with [14C]-rivoglitazone at 20 uM after 2 hrs by radio-HPLC/LC-MS/MS analysis in presence of NADPH-generating system and NADPH-generating system/SAM. It counts as ADME, Macaca fascicularis. In a few lines:
as §1

The subject of data set [8] is Hepatocyte. The data set is described as follows: Drug level in human hepatocytes treated with [14C]-rivoglitazone at 30 uM after 3 hrs by radio-HPLC/LC-MS/MS analysis in presence of NADPH-generating system and NADPH-generating system/SAM. It counts as ADME, cell-based.

Sequence of Cytochrome P450 3A5 (P20815 whole entry): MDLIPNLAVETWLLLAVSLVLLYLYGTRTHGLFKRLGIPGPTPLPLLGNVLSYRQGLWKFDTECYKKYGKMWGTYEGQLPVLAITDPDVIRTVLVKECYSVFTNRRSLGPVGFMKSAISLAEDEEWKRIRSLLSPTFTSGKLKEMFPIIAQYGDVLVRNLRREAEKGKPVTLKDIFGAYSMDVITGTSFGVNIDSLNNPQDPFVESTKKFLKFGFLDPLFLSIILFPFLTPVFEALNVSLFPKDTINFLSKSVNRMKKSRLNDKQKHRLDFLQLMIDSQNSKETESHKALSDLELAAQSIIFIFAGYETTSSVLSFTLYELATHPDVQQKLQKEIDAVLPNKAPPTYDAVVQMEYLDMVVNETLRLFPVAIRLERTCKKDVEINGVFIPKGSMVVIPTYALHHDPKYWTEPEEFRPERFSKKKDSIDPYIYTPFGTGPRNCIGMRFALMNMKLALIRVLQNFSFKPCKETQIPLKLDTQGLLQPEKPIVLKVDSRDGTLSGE

Take `COc1ccc2nc(COc3ccc(CC4SC(=O)NC4=O)cc3)[nH]c2c1` (stereo unspecified): the Drug metabolism entry (with Liver microsome [1]; on Cytochrome P450 3A4; at Cytochrome P450 2C8; in [2]; in [3]; on Cytochrome P450 1A2) was “metabolite_detected” in each case. Further, the Drug metabolism result at Cytochrome P450 2D6, in the data set with Plasma, at Cytochrome P450 2C9, on Cytochrome P450 2C19, with Hepatocyte [5] and in the data set with Liver microsome [6] was “metabolite_detected” in each case. The Drug metabolism result (at Cytochrome P450 3A5; in data set [7]; in the data set on Hepatocyte [8]) was “metabolite_detected” throughout. For the same molecule, the Retention_time in [4] came to 20.9 min.
